Assay results from ChEMBL document CHEMBL1136089, “Synthesis and in vitro activity of new methylenepiperidinyl and methylenepyrrolidinyl oxazolidinone antibacterial agents” (Bioorg Med Chem Lett, 2003).
Values after ≈ are worked out from the molar mass of the structure shown.

Columns and labels:
[1] = system: Staphylococcus epidermidis; assay: In vitro antibacterial activity against Staphylococcus epidermis C2235; assay type: functional
Procedure, shortened: (§1)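 MIC by agar dilution on Mueller–Hinton agar, inoculum 10⁴ CFU/spot. Reported in μg/mL.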

Enterococcus faecium = assay: In vitro antibacterial activity against vancomycin-resistant Enterococcus faecium C6487
Enterococcus faecalis [2] = assay: In vitro antibacterial activity against Enterococcus faecalis C6301 (E. f. 1); assay type: functional; procedure, shortened: as §1
[3] = system: Staphylococcus epidermidis; assay: In vitro antibacterial activity against Staphylococcus epidermis ATCC 1228; assay type: functional; procedure, shortened: as §1
Staphylococcus aureus [4] = assay: In vitro antibacterial activity against Staphylococcus aureus; assay type: functional
Staphylococcus aureus [5] = assay: In vitro antibacterial activity against ciprofloxacin-resistant Staphylococcus aureus (CRSA); assay type: functional
Streptococcus pyogenes [6] = assay: In vitro antibacterial activity against Streptococcus pyogenes ATTCC8668
Staphylococcus aureus [7] = assay: In vitro antibacterial against methicillin-susceptible Staphylococcus aureus (MSSA); assay type: functional
Enterococcus faecalis [8] = assay: In vitro antibacterial activity against Enterococcus faecalis C6291 (E. f. 1); assay type: functional; procedure, shortened: as §1
Staphylococcus aureus [9] = assay: In vitro antibacterial activity against methicillin-resistant Staphylococcus aureus (MRSA); assay type: functional
Streptococcus pyogenes [10] = assay: In vitro antibacterial activity against Streptococcus pyogenes C6003
[11] = Area under curve was determined in male rat; assay type: ADME, organism-based; conditions: in vivo
Procedure, shortened: (§2)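 Single oral dose of 15 mg/Kg to rats, with compound dissolved in 50% PEG solution.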

[12] = Tmax in male rat; assay type: ADME, organism-based; conditions: in vivo; procedure, shortened: as §2
[13] = Half-life in male rat; assay type: ADME, organism-based; conditions: in vivo; procedure, shortened: as §2
[14] = Cmax in male rat; assay type: ADME, organism-based; conditions: in vivo; procedure, shortened: as §2

SMILES | MIC [1] | MIC (Enterococcus faecium) | MIC (Enterococcus faecalis [2]) | MIC [3] | MIC (Staphylococcus aureus [4]) | MIC (Staphylococcus aureus [5]) | MIC (Streptococcus pyogenes [6]) | MIC (Staphylococcus aureus [7]) | MIC (Enterococcus faecalis [8]) | MIC (Staphylococcus aureus [9]) | MIC (Streptococcus pyogenes [10]) | AUC [11] | Tmax [12] | half-life [13] | Cmax [14]
CCOC(=O)/C(C#N)=C1/CCN(c2ccc(N3C[C@H](CNC(C)=O)OC3=O)cc2F)C1 | 8 µg/mL (≈ 18.6 µM) | 16 µg/mL (≈ 37.2 µM) | 32 µg/mL (≈ 74.3 µM) | 8 µg/mL (≈ 18.6 µM) | 16 µg/mL (≈ 37.2 µM) | 16 µg/mL (≈ 37.2 µM) | – | – | – | – | – | – | – | – | –
CO/N=C(\C)C=C1CCN(c2ccc(N3C[C@H](CNC(C)=O)OC3=O)cc2F)CC1 | 8 µg/mL (≈ 19.1 µM) | 4 µg/mL (≈ 9.56 µM) | 8 µg/mL (≈ 19.1 µM) | 8 µg/mL (≈ 19.1 µM) | 16 µg/mL (≈ 38.2 µM) | 16 µg/mL (≈ 38.2 µM) | 2 µg/mL (≈ 4.78 µM) | 16 µg/mL (≈ 38.2 µM) | 8 µg/mL (≈ 19.1 µM) | 8 µg/mL (≈ 19.1 µM) | 8 µg/mL (≈ 19.1 µM) | – | – | – | –
CC(=O)NC[C@H]1CN(c2ccc(N3CCC(=C/C(C)=N/O)CC3)c(F)c2)C(=O)O1 | 4 µg/mL (≈ 9.89 µM) | 4 µg/mL (≈ 9.89 µM) | 4 µg/mL (≈ 9.89 µM) | 1 µg/mL (≈ 2.47 µM) | 8 µg/mL (≈ 19.8 µM) | 8 µg/mL (≈ 19.8 µM) | 1 µg/mL (≈ 2.47 µM) | 8 µg/mL (≈ 19.8 µM) | 4 µg/mL (≈ 9.89 µM) | 4 µg/mL (≈ 9.89 µM) | 4 µg/mL (≈ 9.89 µM) | – | – | – | –
CC(=O)NC[C@H]1CN(c2ccc(N3CCC(=CC#N)CC3)c(F)c2)C(=O)O1 | 1 µg/mL (≈ 2.69 µM) | 4 µg/mL (≈ 10.7 µM) | 2 µg/mL (≈ 5.37 µM) | 0.5 µg/mL (≈ 1.34 µM) | 2 µg/mL (≈ 5.37 µM) | 2 µg/mL (≈ 5.37 µM) | 0.5 µg/mL (≈ 1.34 µM) | 4 µg/mL (≈ 10.7 µM) | 2 µg/mL (≈ 5.37 µM) | 1 µg/mL (≈ 2.69 µM) | 2 µg/mL (≈ 5.37 µM) | 6810 ng·h/mL | 0.5 h | 8.14 h | 1320 ng/mL
CC(=O)NC[C@H]1CN(c2ccc(N3CCC(=Cc4cc(-c5cccs5)no4)CC3)c(F)c2)C(=O)O1 | 8 µg/mL (≈ 16.1 µM) | 16 µg/mL (≈ 32.2 µM) | 16 µg/mL (≈ 32.2 µM) | 4 µg/mL (≈ 8.06 µM) | 32 µg/mL (≈ 64.4 µM) | 16 µg/mL (≈ 32.2 µM) | 2 µg/mL (≈ 4.03 µM) | 16 µg/mL (≈ 32.2 µM) | 16 µg/mL (≈ 32.2 µM) | 16 µg/mL (≈ 32.2 µM) | 16 µg/mL (≈ 32.2 µM) | – | – | – | –
CC(=O)NC[C@H]1CN(c2ccc(N3CC/C(=C(\C)C#N)C3)c(F)c2)C(=O)O1 | 1 µg/mL (≈ 2.69 µM) | 2 µg/mL (≈ 5.37 µM) | 4 µg/mL (≈ 10.7 µM) | 1 µg/mL (≈ 2.69 µM) | 1 µg/mL (≈ 2.69 µM) | 1 µg/mL (≈ 2.69 µM) | – | – | – | – | – | – | – | – | –
CC(=O)NC[C@H]1CN(c2ccc(N3CCC(=C(C)C#N)CC3)c(F)c2)C(=O)O1 | 2 µg/mL (≈ 5.18 µM) | 1 µg/mL (≈ 2.59 µM) | 2 µg/mL (≈ 5.18 µM) | 0.5 µg/mL (≈ 1.29 µM) | 2 µg/mL (≈ 5.18 µM) | 2 µg/mL (≈ 5.18 µM) | 0.5 µg/mL (≈ 1.29 µM) | 2 µg/mL (≈ 5.18 µM) | 2 µg/mL (≈ 5.18 µM) | 2 µg/mL (≈ 5.18 µM) | 2 µg/mL (≈ 5.18 µM) | – | – | – | –
CC(=O)NC[C@H]1CN(c2ccc(N3CCC(=C(C#N)C#N)CC3)c(F)c2)C(=O)O1 | 2 µg/mL (≈ 5.03 µM) | 4 µg/mL (≈ 10.1 µM) | 2 µg/mL (≈ 5.03 µM) | 1 µg/mL (≈ 2.52 µM) | 2 µg/mL (≈ 5.03 µM) | 4 µg/mL (≈ 10.1 µM) | 1 µg/mL (≈ 2.52 µM) | 4 µg/mL (≈ 10.1 µM) | 4 µg/mL (≈ 10.1 µM) | 2 µg/mL (≈ 5.03 µM) | 4 µg/mL (≈ 10.1 µM) | – | – | – | –
CO/N=C/C=C1CCN(c2ccc(N3C[C@H](CNC(C)=O)OC3=O)cc2F)CC1 | 2 µg/mL (≈ 4.95 µM) | 4 µg/mL (≈ 9.89 µM) | 4 µg/mL (≈ 9.89 µM) | 1 µg/mL (≈ 2.47 µM) | 8 µg/mL (≈ 19.8 µM) | 4 µg/mL (≈ 9.89 µM) | 1 µg/mL (≈ 2.47 µM) | 8 µg/mL (≈ 19.8 µM) | 4 µg/mL (≈ 9.89 µM) | 4 µg/mL (≈ 9.89 µM) | 2 µg/mL (≈ 4.95 µM) | – | – | – | –
CC(=O)NC[C@H]1CN(c2ccc(N3CCC(=C/C=N/O)CC3)c(F)c2)C(=O)O1 | 4 µg/mL (≈ 10.2 µM) | 4 µg/mL (≈ 10.2 µM) | 4 µg/mL (≈ 10.2 µM) | 1 µg/mL (≈ 2.56 µM) | 8 µg/mL (≈ 20.5 µM) | 8 µg/mL (≈ 20.5 µM) | 2 µg/mL (≈ 5.12 µM) | 8 µg/mL (≈ 20.5 µM) | 4 µg/mL (≈ 10.2 µM) | 4 µg/mL (≈ 10.2 µM) | 4 µg/mL (≈ 10.2 µM) | – | – | – | –
C/C(S)=N/C[C@H]1CN(c2ccc(N3CCC(=CC#N)CC3)c(F)c2)C(=O)O1 | 0.5 µg/mL (≈ 1.29 µM) | 0.5 µg/mL (≈ 1.29 µM) | 1 µg/mL (≈ 2.57 µM) | 0.5 µg/mL (≈ 1.29 µM) | 2 µg/mL (≈ 5.15 µM) | 2 µg/mL (≈ 5.15 µM) | 0.5 µg/mL (≈ 1.29 µM) | 2 µg/mL (≈ 5.15 µM) | 1 µg/mL (≈ 2.57 µM) | 2 µg/mL (≈ 5.15 µM) | 0.25 µg/mL (≈ 0.644 µM) | – | – | – | –
CC(=O)NC[C@H]1CN(c2ccc(N3CCC(=CC(=O)[O-])CC3)c(F)c2)C(=O)O1.[Na+] | 1 µg/mL | 8 µg/mL | 4 µg/mL | 1 µg/mL | 8 µg/mL | 8 µg/mL | 2 µg/mL | 8 µg/mL | 8 µg/mL | 4 µg/mL | 8 µg/mL | – | – | – | –
CC(=O)NC[C@H]1CN(c2ccc(N3CC/C(=C/C#N)C3)c(F)c2)C(=O)O1 | – | 1 µg/mL (≈ 2.79 µM) | 1 µg/mL (≈ 2.79 µM) | 0.5 µg/mL (≈ 1.4 µM) | 0.5 µg/mL (≈ 1.4 µM) | 0.5 µg/mL (≈ 1.4 µM) | – | – | – | – | – | – | – | – | –
